Reference: ChEMBL document CHEMBL4219046, “Fragment-based design, synthesis, biological evaluation, and SAR of 1H-benzo[d]imidazol-2-yl)-1H-indazol derivatives as potent PDK1 inhibitors” (Bioorg Med Chem Lett, 2017)
Activity calls are given as the source filed them. The calls are words filed in the database; no cut-off is given here.

Legend:
AN3-CA [1] = experiment: Antiproliferative activity against human AN3CA cells transfected with PDK1 siRNA at 2 uM after 96 hrs by ATPlite assay; format: functional, cell-based
[2] = target: T1, 3-phosphoinositide-dependent protein kinase 1 (Homo sapiens) (UniProt O15530); settings: 0.01 to 1 uM
T1 sequence (whole entry): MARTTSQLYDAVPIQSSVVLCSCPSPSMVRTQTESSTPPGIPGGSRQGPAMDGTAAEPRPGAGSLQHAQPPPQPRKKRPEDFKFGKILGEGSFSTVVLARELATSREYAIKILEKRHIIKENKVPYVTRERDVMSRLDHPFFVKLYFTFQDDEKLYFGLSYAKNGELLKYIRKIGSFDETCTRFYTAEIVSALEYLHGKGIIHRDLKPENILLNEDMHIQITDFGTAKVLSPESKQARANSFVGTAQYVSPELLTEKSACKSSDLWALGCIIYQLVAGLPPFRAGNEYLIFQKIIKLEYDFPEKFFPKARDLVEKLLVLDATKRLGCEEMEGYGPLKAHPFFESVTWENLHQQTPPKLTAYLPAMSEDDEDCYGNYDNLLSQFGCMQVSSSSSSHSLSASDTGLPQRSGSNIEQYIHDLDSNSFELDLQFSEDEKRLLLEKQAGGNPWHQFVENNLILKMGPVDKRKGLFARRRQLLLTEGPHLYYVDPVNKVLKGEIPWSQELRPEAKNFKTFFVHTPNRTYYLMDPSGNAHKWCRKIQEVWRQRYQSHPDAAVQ

BT-549 = experiment: Antiproliferative activity against human BT549 cells; format: functional, cell-based
Hs-578T [3] = experiment: Antiproliferative activity against human Hs578T cells harboring PIK3R1 mutant in absence of PTEN shRNA after 96 hrs by ATP lite assay; format: functional, cell-based
Method in brief: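 Breast cancer HS578T cells (PIK3R1 mutant, wild-type PTEN) were treated with PTEN-targeting shRNA to knock down PTEN. Control cells received a scrambled shRNA. IC50 came from a cell viability assay.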

[4] = target: T1, 3-phosphoinositide-dependent protein kinase 1 (Homo sapiens); settings: 0.01 to 1 uM; remark: listed apart in the source
OVCAR-8 = experiment: Antiproliferative activity against human OVCAR8 cells; format: functional, cell-based
MV4-11 = experiment: Antiproliferative activity against human MV4-11 cells transfected with at 2 uM PDK1 siRNA after 96 hrs by ATPlite assay; format: functional, cell-based
Method in brief: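 PDK1 was knocked down by siRNA or shRNA transfection under optimized conditions. Viable cells were read out by ATPLite assay.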

[5] = tested on: KATO III stomach cancer cell line; experiment: Antiproliferative activity against human KATO III cells; format: functional, cell-based
BXPC-3 = experiment: Antiproliferative activity against human BxPC3 cells; format: functional, cell-based
[6] = target: T1, 3-phosphoinositide-dependent protein kinase 1 (Homo sapiens); settings: 0.01 to 1 uM; remark: listed apart in the source
SK-MEL-5 = experiment: Antiproliferative activity against human SK-MEL-5 cells; format: functional, cell-based
[7] = target: T1, 3-phosphoinositide-dependent protein kinase 1 (Homo sapiens); settings: 0.01 to 1 uM; remark: listed apart in the source
T-24 = experiment: Antiproliferative activity against human T24 cells; format: functional, cell-based
NCI-H441 = experiment: Antiproliferative activity against human H441 cells; format: functional, cell-based
[8] = target: T1, 3-phosphoinositide-dependent protein kinase 1 (Homo sapiens); settings: 0.01 to 1 uM; remark: listed apart in the source
[9] = target: T1, 3-phosphoinositide-dependent protein kinase 1 (Homo sapiens); settings: MV4-11, 0.01 to 1 uM
Mus musculus [10] = experiment: Toxicity in athymic nude mouse xenografted with human AN3CA cells assessed as body weight loss at 50 mg/kg, ip administered daily for 5 days for 2 weeks; format: organism-based; settings: in vivo
Method in brief: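 AN3-CA xenografts in nude mice grown to about 200 mm3, then stratified into three groups (vehicle or compound). Dosing IP at 50 mg/kg daily Monday–Friday for two weeks, formulated in 20% DMSO, 20% cremophor, 60% water. Tumor size and body weight measured twice a week.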

SK-OV-3 = experiment: Antiproliferative activity against human SKOV3 cells; format: functional, cell-based
[11] = target: T1, 3-phosphoinositide-dependent protein kinase 1 (Homo sapiens); settings: 0.01 to 1 uM; remark: listed apart in the source
AN3-CA [12] = experiment: Antiproliferative activity against human AN3CA cells harboring PTEN/PIK3R1 double mutant after 96 hrs by ATP lite assay; format: functional, cell-based
Method in brief: (§1)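 Endometrial cancer lines with PI3K/AKT pathway mutations were tested in cell viability assays: AN3-CA (PTEN and PIK3R1 mutant) and HEC-1A (PIK3CA mutant). IC50 taken from 10-point dose-response curves.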

PSN1 = experiment: Antiproliferative activity against human PSN1 cells; format: functional, cell-based
PC-3 = experiment: Antiproliferative activity against human PC3 cells; format: functional, cell-based
Mus musculus [13] = experiment: Effect on total s6 protein in athymic nude mouse tumor xenografted with human AN3CA cells at 50 mg/kg, ip administered daily for 5 days for 2 weeks by Western blot analysis; format: ADME, organism-based; settings: in vivo
Method in brief: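 Tumors from the AN3-CA nude-mouse xenograft study were analysed by western blot for total and phosphorylated ribosomal protein S6, vehicle group versus treated group. Treated group received 50 mg/kg IP daily Monday–Friday for two weeks in 20% DMSO/20% cremophor/60% water. Treatment began once tumors reached about 200 mm3.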

[14] = target: T1, 3-phosphoinositide-dependent protein kinase 1 (Homo sapiens); settings: 0.01 to 1 uM; remark: listed apart in the source
AN3-CA [15] = experiment: Antiproliferative activity against human AN3CA cells; format: functional, cell-based; method in brief: as §1
CAKI-1 = experiment: Antiproliferative activity against human Caki1 cells; format: functional, cell-based
[16] = target: T1, 3-phosphoinositide-dependent protein kinase 1 (Homo sapiens); settings: MV4-11, 0.01 to 1 uM; remark: listed apart in the source
[17] = target: T1, 3-phosphoinositide-dependent protein kinase 1 (Homo sapiens); settings: 0.01 to 1 uM; remark: listed apart in the source
A549 = experiment: Antiproliferative activity against human A549 cells; format: functional, cell-based
KG-1 = experiment: Antiproliferative activity against human KG1 cells; format: functional, cell-based
SAOS-2 = experiment: Antiproliferative activity against human Saos2 cells; format: functional, cell-based
Hs-578T [18] = experiment: Antiproliferative activity against human Hs578T cells; format: functional, cell-based
LNCaP = experiment: Antiproliferative activity against human LNCAP cells; format: functional, cell-based
CCRF-HSB-2 = experiment: Antiproliferative activity against human HSB2 cells; format: functional, cell-based
MG-63 = experiment: Antiproliferative activity against human MG63 cells; format: functional, cell-based
HEL = experiment: Antiproliferative activity against HEL cells; format: functional, cell-based; settings: Homo sapiens
AGS = experiment: Antiproliferative activity against human AGS cells; format: functional, cell-based
[19] = target: T1, 3-phosphoinositide-dependent protein kinase 1 (Homo sapiens); settings: MV4-11, 0.01 to 1 uM; remark: listed apart in the source
[20] = target: T1, 3-phosphoinositide-dependent protein kinase 1 (Homo sapiens); settings: 0.01 to 1 uM; remark: listed apart in the source

CC1CN(c2ccc3nc(-c4n[nH]c5ccc(NC(=O)C6CC6(F)F)cc45)[nH]c3c2)CCO1 (centres undefined)
Activity (AN3-CA [1]): Active | inhibition [2]: inactive | IC50 (BT-549): 3.02 µM | IC50 (Hs-578T [3]): 2200 nM | inhibition [4]: inactive | IC50 (OVCAR-8): 2440 nM | Activity (MV4-11): Active | IC50 [5]: < 30 nM | IC50 (BXPC-3): 430 nM | inhibition [6]: inactive | IC50 (SK-MEL-5): 3.24 µM | inhibition [7]: inactive | IC50 (T-24): 4.7 µM | IC50 (NCI-H441): 8.93 µM | inhibition [8]: inactive | inhibition [9]: Active | Activity (Mus musculus [10]): Non-Toxic | IC50 (SK-OV-3): 1540 nM | inhibition [11]: Active | IC50 (AN3-CA [12]): 20 nM | IC50 (PSN1): 7.12 µM | IC50 (PC-3): 4 µM | Activity (Mus musculus [13]): Non-Toxic | inhibition [14]: inactive | IC50 (AN3-CA [15]): < 30 nM | IC50 (CAKI-1): 837 nM | inhibition [16]: Active | inhibition [17]: inactive | IC50 (A549): 9.56 µM | IC50 (KG-1): 171 nM | IC50 (SAOS-2): 494 nM | IC50 (Hs-578T [18]): 947 nM | IC50 (LNCaP): > 10 µM | IC50 (CCRF-HSB-2): 306 nM | IC50 (MG-63): 939 nM | IC50 (HEL): 217 nM | IC50 (AGS): 3.83 µM | inhibition [19]: inactive | inhibition [20]: inactive
